# Compound activity as filed in PubChem BioAssay.
# The full list was thinned out, with hits kept by preference.
# IDH1 R132H inh: blocks human IDH1 R132H reductase activity. 0.18% of 70,000 active. diaphorase/resazurin fluorescence, 60 min. AID 624101. O75874. inhibition, % at 10 µM; in the data active = inhibition above about 34%;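 also: 0% = DMSO and 100% = no enzyme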
# GASC1 inh: blocks human GASC-1 (KDM4C) demethylase activity. Q9H3R0. GST-KDM4C 2-372, H3K9me3 peptide, LANCE TR-FRET. inhibition, % at 12.5 µM. 0.15% of 96,000 active. AID 720574;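 active = mean replicate inhibition above about 25%, with at least 55% of replicates also reaching it, limit read from the data, passing the limit was not always enough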
# Target sequence (Q9H3R0 2-372 limits assumed): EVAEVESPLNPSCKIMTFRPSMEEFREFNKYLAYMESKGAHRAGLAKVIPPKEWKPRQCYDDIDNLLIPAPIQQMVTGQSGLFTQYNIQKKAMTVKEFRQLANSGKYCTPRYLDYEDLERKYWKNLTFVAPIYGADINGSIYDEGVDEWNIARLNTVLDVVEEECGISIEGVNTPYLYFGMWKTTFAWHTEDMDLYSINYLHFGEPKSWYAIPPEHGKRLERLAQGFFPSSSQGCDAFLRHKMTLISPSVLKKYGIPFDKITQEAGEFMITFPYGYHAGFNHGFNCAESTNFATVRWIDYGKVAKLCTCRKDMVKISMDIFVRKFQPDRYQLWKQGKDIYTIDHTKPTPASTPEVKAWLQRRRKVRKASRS
#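 reagent = H3K9me3 peptide substrate, Fe(II), 2-oxoglutarate | system = GST-tagged GASC-1 (JMJD2C) catalytic fragment, aa 2-372 | amount = enzyme final amount 10 nM | read-out = Fall in 671/618 emission ratio as inhibition | medium = HEPES buffer, pH 7.5, plus ascorbate | schedule = 30 min reaction, 60 min detection, RT | measured by = LANCE TR-FRET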
# Pf Dd2 inh: P. falciparum Dd2 growth inhibition; SYBR Green, 72 h; stronger effect = lower value; 2.3% of 94,000 active; activity change, % at 10 µM; in the data active = activity change below about -80%
# * marks the source's active call; other numbers are inactive results; · = no result shown.
SMILES,IDH1 R132H inh,GASC1 inh,Pf Dd2 inh
COc1ccc(NC(=O)Nc2ccc3c(c2)C(=O)N([C@@H](C)CO)C[C@H](C)[C@@H](CN(C)CC2CC2)OCCCC[C@H](C)O3)cc1,·,-2.0,-89.8*
C[C@@H]1CN([C@@H](C)CO)C(=O)c2cc(NC(=O)NC3CCCCC3)ccc2O[C@@H](C)CCCCO[C@H]1CN(C)CC1CCCCC1,2.8,-1.8,-84.7*
C[C@@H]1CN([C@H](C)CO)C(=O)c2cc(C#CCc3ccccc3)cnc2O[C@H]1CN(C)CC1CCCC1,-0.3,·,-94.2*
CCCNC(=O)N1[C@H](CO)[C@H](c2ccccc2)C12CN(C(=O)CC)C2,·,1.3,7.3
C[C@@H]1CCCCO[C@@H](CN(C)C(=O)Nc2ccccc2)[C@@H](C)CN([C@H](C)CO)C(=O)c2cc(NS(=O)(=O)c3ccc(F)cc3)ccc2O1,1.2,0.2,11.3
COc1ccc2c3c(n(C)c2c1)[C@@H](CO)N(C(=O)Nc1ccc(F)cc1)CC31CCN(C(=O)c2ccccc2F)CC1,·,-0.8,-84.5*
CO[C@@H]1CN(C)C(=O)c2ccc(NC(=O)c3nc4ccccc4s3)cc2OC[C@@H](C)N(Cc2cccnc2)C[C@@H]1C,·,1.6,-62.6
COCC(=O)N1C[C@@H](C)[C@@H](OC)CN(C)C(=O)c2ccc(NC(=O)NC(C)C)cc2OC[C@H]1C,-0.1,0.2,8.6
COc1ccc(S(=O)(=O)Nc2ccc3c(c2)C(=O)N([C@H](C)CO)C[C@@H](C)[C@H](CN(C)Cc2ccc(C(=O)Nc4ccccc4N)cc2)O3)cc1,0.0,-1.0,-4.3
C[C@H]1CN([C@@H](C)CO)C(=O)c2cccc(NC(=O)Nc3ccccc3)c2O[C@@H]1CN(C)CC1CC1,·,0.4,-1.5
Cc1noc(C)c1S(=O)(=O)N(C)C[C@H]1OCCCC[C@@H](C)Oc2ccc(NC(=O)Nc3ccc(F)cc3)cc2C(=O)N([C@@H](C)CO)C[C@@H]1C,2.7,-3.4,-83.2*
COc1ccc(NC(=O)N2CC(=O)N3[C@@H](CO)[C@@H](c4ccc(C5=CCCC5)cc4)[C@@H]3C2)cc1,·,1.9,7.9
C[C@@H]1CN([C@@H](C)CO)C(=O)c2cc(NC(=O)Nc3ccccc3)ccc2O[C@@H]1CN(C)C(=O)Nc1ccc(C(F)(F)F)cc1,0.9,-1.8,-41.9
C[C@@H]1CCCCO[C@@H](CN(C)C(=O)Nc2cccc3ccccc23)[C@@H](C)CN([C@H](C)CO)C(=O)c2cc(NC(=O)c3ccccc3)ccc2O1,·,-1.8,-53.4
CCCN(C)C[C@H]1OCCCC[C@@H](C)Oc2ccc(NS(=O)(=O)c3cccs3)cc2C(=O)N([C@H](C)CO)C[C@@H]1C,1.1,3.8,-86.2*
Cc1ccc(S(=O)(=O)N(C)C[C@H]2OCCCC[C@H](C)Oc3ccc(NC(=O)Nc4ccc(F)cc4)cc3C(=O)N([C@@H](C)CO)C[C@H]2C)cc1,·,-1.5,-82.1*
Cc1cccc(-c2ccc([C@@H]3[C@@H](CO)N4CCCCN(C(=O)NC(C)C)C[C@H]34)cc2)c1,·,-1.7,14.0
C[C@H](CO)N1C[C@H](C)[C@H](CN(C)C(=O)Nc2cccc3ccccc23)Oc2ccc(NC(=O)Cn3cnnn3)cc2C1=O,1.2,1.0,2.1
C[C@H]1CN([C@@H](C)CO)C(=O)c2c(c3ccccc3n2C)-c2ccccc2CO[C@@H]1CN(C)S(=O)(=O)c1ccc(C#N)cc1,·,-0.3,-72.7
C[C@@H]1CN([C@@H](C)CO)S(=O)(=O)c2ccc(C#Cc3ccncc3)cc2O[C@@H]1CN(C)C(=O)C1CCOCC1,0.1,0.5,2.9
COc1ccc2c3c([nH]c2c1)[C@H](CO)N(Cc1ccncc1)CC31CCN(C(=O)c2cccnc2)CC1,·,1.4,-10.6
COc1ccc2c3c(n(C)c2c1)[C@@H](CO)N(C(=O)Nc1ccc(F)cc1)CC31CCN(C(=O)c2ccc3c(c2)OCO3)CC1,·,-1.2,-70.8
C[C@H](CO)N1C[C@H](C)[C@@H](CN(C)C(=O)Nc2ccc(C(F)(F)F)cc2)OCCCC[C@H](C)Oc2ccc(NC(=O)Nc3cccc4ccccc34)cc2C1=O,2.5,8.4,-85.5*
CCCN1C[C@H](C)[C@@H](OC)CN(C)C(=O)c2cc(NC(=O)c3cccc(F)c3)ccc2OC[C@H]1C,0.0,-0.9,-25.8
C[C@@H]1CCCCO[C@@H](CN(C)C(=O)Nc2ccc3c(c2)OCO3)[C@@H](C)CN([C@@H](C)CO)C(=O)c2cc(NC(=O)Cc3ccccc3)ccc2O1,·,-0.4,-83.5*
SMILES,IDH1 R132H inh,GASC1 inh,Pf Dd2 inh
C[C@@H]1CN([C@@H](C)CO)C(=O)c2cc(NC(=O)Nc3cccc4ccccc34)ccc2O[C@@H](C)CCCCO[C@@H]1CN(C)Cc1ccc2c(c1)OCO2,-1.6,-1.4,-90.1*
CNC[C@@H]1Oc2cc(C#CC3(O)CCCC3)ccc2S(=O)(=O)N([C@@H](C)CO)C[C@@H]1C,1.9,0.1,-33.7
CC(C)NC(=O)N1[C@H](C#N)[C@H](c2ccc(C#CC3CCCC3)cc2)[C@@H]1CO,·,-3.2,-87.5*
COc1ccc(CN(C)C[C@@H]2OCCCC[C@H](C)Oc3ccc(NC(=O)Nc4cccc5ccccc45)cc3C(=O)N([C@@H](C)CO)C[C@H]2C)cc1,-3.7,-0.3,-79.9
C[C@H](CO)N1C[C@H](C)[C@H](CN(C)C(=O)Nc2cccc3ccccc23)OCCCC[C@H](C)Oc2ccc(NC(=O)Nc3ccccc3)cc2C1=O,·,0.4,-25.6
C[C@@H]1CN([C@@H](C)CO)C(=O)c2c(c3ccccc3n2C)-c2ccccc2CO[C@@H]1CN(C)Cc1ccc(O)cc1,·,-1.4,-41.7
COC(=O)C[C@H]1CC[C@H]2[C@H](COc3ccc(NC(=O)Nc4c(C)noc4C)cc3C(=O)N2C)O1,·,0.5,16.5
COCC(=O)N(C)C[C@@H]1Oc2ncc(C#Cc3cccnc3)cc2C(=O)N([C@@H](C)CO)C[C@H]1C,11.4,37.4*,14.7
C[C@@H]1CCCCO[C@H](CN(C)S(=O)(=O)c2ccc(Cl)cc2)[C@H](C)CN([C@@H](C)CO)C(=O)c2cc(NC(=O)CCCN(C)C)ccc2O1,-0.1,2.3,-76.9
C[C@H](CO)N1C[C@H](C)[C@H](CN(C)Cc2ccc(C(=O)Nc3ccccc3N)cc2)Oc2c(NC(=O)c3ccc(-c4nccs4)cc3)cccc2C1=O,·,-1.2,-90.0*
CCC(=O)NC[C@@H]1[C@H](c2ccccc2)[C@@H](CO)N1C(=O)C1CCC1,·,3.0,11.6
CCCN(C)C[C@@H]1OCCCC[C@H](C)Oc2ccc(NC(=O)Nc3ccc(F)cc3)cc2C(=O)N([C@H](C)CO)C[C@@H]1C,2.8,0.9,·
COC(CCc1ccc(O)c(O)c1)CC(=O)CCc1ccc(O)c(O)c1 (stereo not given),51.9*,·,·
C[C@@H]1CN([C@@H](C)CO)C(=O)c2cc(-c3ccccc3F)cnc2O[C@@H]1CN(C)Cc1cccc(C(=O)O)c1,·,-0.3,27.6
C[C@@H]1CN([C@@H](C)CO)C(=O)c2cccc(NC(=O)CCCCCC(=O)Nc3ccccc3N)c2O[C@H]1CN(C)Cc1ccc(Oc2ccccc2)cc1,·,2.4,·
COc1ccc2c3c(n(C)c2c1)[C@H](CO)N(C(=O)Cc1ccccc1)CC31CN(C(=O)Cc2ccccc2)C1,·,-0.8,-83.1*
COc1ccc2c3c([nH]c2c1)[C@H](CO)N(Cc1nccs1)CC31CN(Cc2ccncc2)C1,·,1.1,-33.6
COc1ccc2c3c(n(C)c2c1)[C@H](CO)N(C(=O)C1CCCC1)CC31CN(C(=O)CN(C)C)C1,·,·,24.9
O=C(O)c1cccc2cccc(SC(C(=O)O)c3ccccc3)c12 (stereo not given),0.2,·,·
C[C@@H]1CN([C@H](C)CO)C(=O)Cc2cc(NC(=O)Nc3ccc(C(F)(F)F)cc3)ccc2O[C@@H]1CN(C)C(=O)Nc1cccc2ccccc12,-13.7,0.3,-68.9
Cc1cc(C(C)(C)C)c(O)c(C(C)(C)C)c1,-1.1,·,·
